# Test results published in publication PMC3228901 (Cancer research, 2011).
# Columns and labels:
# F9 cells [1] = assay: Growth of F9 cells, cell numbers counted; assay type: cell-based, mouse; conditions: 50 μM, 30 hours
# Summary of the method: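 F9 cells on gelatin-coated dishes in DMEM/10% FBS were treated with DMSO or 50 μM test compound for 30 h. Cells were then counted and expressed as percent of DMSO control. A separate concentration series was also run over 30 h.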
# NIH 3T3 = assay: Growth of NIH 3T3 cells; assay type: cell-based; conditions: even at relatively high concentrations (100–200 μM)
# [2] = test system: methylated H3K4 in F9 embryonic teratocarcinoma cells; assay: Histone H3 methylation in F9 cells, Western blotting; assay type: cell-based, mouse; conditions: for IC50: read-out: IC50 in F9 cells (histone H3K4 methylation), various concentrations
# Summary of the method: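 F9 cells received 10 μM test compound for 24 h, plus a concentration series. Total histones were then extracted. Mono- and di-methylated H3K4, tri-methylated H3K4, di-methylated H3K9 and total histone H3 were probed by Western blot with specific antibodies. F9 cells given 50 nM LSD1 siRNA for 48 h served as comparison.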
# mouse ES cells = assay: Spherical growth of embryonic stem cells; assay type: cell-based; conditions: 50 μM, 30 hours
# Summary of the method: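 Mouse ES cells, cultured on irradiated mouse embryonic fibroblasts in DMEM with 10% FBS, were treated with DMSO or 50 μM test compound for 30 h. Spherical colony growth was then examined.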
# HeLa = assay: Growth of HeLa cells; assay type: cell-based; conditions: even at relatively high concentrations (100–200 μM)
# [3] = target: recombinant human LSD1 protein (Homo sapiens, UniProt O60341); assay: In vitro LSD1 demethylation assay, di-methylated H3K4 peptide, mass-spectrometry; assay type: biochemical; conditions: read-out: half maximal inhibitory concentration (IC50) for LSD1, 30 °C, 1 hour, MS peak areas
# Summary of the method: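 GST-tagged human LSD1 was expressed in bacteria and purified; protein was also obtained commercially. The enzyme was incubated with di-methylated H3K4 peptide at 30 °C for 1 h, with test compound at 0–100 μM (0, 1, 2, 5, 10, 20, 50, 100 μM). Me1 and Me0 products were read by MALDI TOF/TOF MS. Conversion efficiency came from integrated product peak areas, and IC50 was fitted from conversion efficiency.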
# F9 cells [4] = assay: Cell permeability assay in F9 cells, mass-spectrometry; assay type: in vitro ADME, mouse; conditions: 2 hours incubation, washed cells
# Summary of the method: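 F9 cells exposed to test compound for 2 h, with DMSO as control, then extensively washed and lysed immediately. Lysate mixed with 4 volumes acetone at −20 °C for 6 h, precipitate removed by centrifugation, supernatant lyophilized and redissolved in methanol. Compound detected by mass spectrometry against pure compound and untreated-cell lysate as m/z references.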
# 293 = assay: Growth of 293 cells; assay type: cell-based; conditions: even at relatively high concentrations (100–200 μM)
# [5] = test system: CHRM4 and SCN3A gene expression in F9 cells; assay type: cell-based, mouse; conditions: 10 μM, 24 hours, quantitative RT-PCR
# Summary of the method: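 F9 mouse teratocarcinoma cells, grown in DMEM with 10% FBS on 0.1% gelatin-coated dishes, exposed to 10 μM test compound for 24 h; dose series also run in F9 and HeLa cells. CHRM4 and SCN3A mRNA quantified by real-time RT-PCR. LSD1 siRNA-treated F9 cells served as comparison.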
# NCCIT cells = assay: Growth of NCCIT cells; assay type: cell-based, human; conditions: 50 μM, 30 hours
# Summary of the method: (§1)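 Human pluripotent NCCIT and NTERA-2 cells, maintained in DMEM with 10% FBS, were exposed to 50 μM test compound for 30 h and growth assessed. Non-pluripotent HeLa, 293 and NIH3T3 cells were run under the same conditions.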
# NTERA-2 cells = assay: Growth of NTERA-2 cells; assay type: cell-based, human; conditions: 50 μM, 30 hours
# Summary of the method: as §1
smiles,measurement,setting,value
N=C(N)c1ccc(C(=O)N2CCN(C(=O)c3cc(CN4CCN(C(=N)N)CC4)cc([N+](=O)[O-])c3)CC2)cc1 [CBB1003],growth of F9 cells,F9 cells [1],significantly inhibit
same,growth inhibition of NIH 3T3 cells,NIH 3T3,did not display any significant growth inhibition
same,effect on mono- and di-methylated H3K4 in F9 cells,"[2]; 10 μM, 24 hours",reproducible increase
same,effect on tri-methylated H3K4 and di-methylated H3K9 in F9 cells,"[2]; 10 μM, 24 hours",very little effects
same,IC50,[2],5 to 10 µM
same,spherical growth of ES cells,mouse ES cells,substantial inhibition
same,growth inhibition of HeLa cells,HeLa,did not display any significant growth inhibition
same,IC50,[3],10.5 µM
same,presence of compound in F9 cells after exposure,F9 cells [4],readily found
same,growth inhibition of 293 cells,293,did not display any significant growth inhibition
same,activation of CHRM4 and SCN3A expression,[5],led to the activation
same,growth of NCCIT cells,NCCIT cells,inhibited
same,growth of NTERA-2 cells,NTERA-2 cells,inhibited
COC(=O)c1cc(CN2CCN(C(=N)N)CC2)cc(C(=O)N2CCN(C(=O)c3ccc(C(=N)N)cc3)CC2)c1 [CBB1007],growth of F9 cells,F9 cells [1],significantly inhibit
same,growth inhibition of NIH 3T3 cells,NIH 3T3,did not display any significant growth inhibition
same,IC50,[2],1 to 5 µM
same,spherical growth of ES cells,mouse ES cells,substantial inhibition
same,growth inhibition of HeLa cells,HeLa,did not display any significant growth inhibition
same,IC50,[3],5.27 µM
same,growth inhibition of 293 cells,293,did not display any significant growth inhibition
same,growth of NCCIT cells,NCCIT cells,inhibited
same,growth of NTERA-2 cells,NTERA-2 cells,inhibited
